Calls of active or inactive are those of the source. The rule behind the calls is not given here.
Tests used:
Rattus norvegicus [1] = experiment: Antiinflammatory activity against Wistar rat assessed as inhibition of carrageenan induced edema volume at 37.3 uM/kg, po administered 1 hr prior carrageenan-challenge measured after 3 hrs post challenge; assay type: functional
In short: (§1)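 Oral dose of 37.3 μM/kg. Carrageenan (1%) was injected intradermally into the left hindpaw 1 h later. Edema was measured 3 h and 6 h after challenge, and relative inhibition of the edema volume increase was calculated. Mean ± SEM, n = 3−6.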

Rattus norvegicus [2] = experiment: Antiinflammatory activity against Wistar rat assessed as inhibition of carrageenan induced edema volume at 37.3 uM/kg, po administered 1 hr prior carrageenan-challenge measured after 6 hrs post challenge; assay type: functional; in short: as §1
[3] = target: T1, Prostaglandin G/H synthase 1 (Homo sapiens, UniProt P23219); experiment: Inhibition of human whole blood COX-1 assessed as inhibition of TXB2 production at 100 uM by EIA
In short: (§2)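 Human whole blood COX assay, with COX-1 and COX-2 read as prostaglandin biosynthesis. Relative inhibition (%) was taken at fixed test concentrations of 10 and 100 μM. Mean ± SEM, n = 3−6.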

[4] = target: T2, Prostaglandin G/H synthase 2 (Homo sapiens) (UniProt P35354); experiment: Inhibition of LPS-stimulated human whole blood COX-2 assessed as inhibition of PGE2 production at 100 uM by EIA; in short: as §2
T2 sequence (whole entry): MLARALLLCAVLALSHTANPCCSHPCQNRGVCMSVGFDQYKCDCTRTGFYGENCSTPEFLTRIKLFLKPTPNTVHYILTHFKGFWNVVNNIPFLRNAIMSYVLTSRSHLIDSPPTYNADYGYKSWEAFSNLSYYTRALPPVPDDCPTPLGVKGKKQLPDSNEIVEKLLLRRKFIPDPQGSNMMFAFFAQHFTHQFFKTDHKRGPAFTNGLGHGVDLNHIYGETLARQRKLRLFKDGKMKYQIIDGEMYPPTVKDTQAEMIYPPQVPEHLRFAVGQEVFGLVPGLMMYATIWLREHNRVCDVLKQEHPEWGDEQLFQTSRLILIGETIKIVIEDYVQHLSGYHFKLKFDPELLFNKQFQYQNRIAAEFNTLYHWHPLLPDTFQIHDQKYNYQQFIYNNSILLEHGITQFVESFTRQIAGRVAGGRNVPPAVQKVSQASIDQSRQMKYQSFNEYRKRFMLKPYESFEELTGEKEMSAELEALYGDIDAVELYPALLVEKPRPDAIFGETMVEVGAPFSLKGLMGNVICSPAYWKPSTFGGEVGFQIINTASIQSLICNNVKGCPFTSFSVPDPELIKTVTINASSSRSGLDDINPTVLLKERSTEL

[5] = target: T2, Prostaglandin G/H synthase 2 (Homo sapiens); experiment: Inhibition of LPS-stimulated human whole blood COX-2 assessed as inhibition of PGE2 production at 10 uM by EIA; in short: as §2
[6] = target: T1, Prostaglandin G/H synthase 1; experiment: Inhibition of human whole blood COX-1 assessed as inhibition of TXB2 production at 10 uM by EIA; in short: as §2
[7] = target: T1, Prostaglandin G/H synthase 1; experiment: Inhibition of human whole blood COX-1 assessed as inhibition of TXB2 production by EIA
In short: (§3)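 Human whole blood COX-1 and COX-2 assay run over a range of test concentrations. IC50 was fitted to a four-parameter logistic dose−response curve, and the COX-1/COX-2 ratio was computed from the two IC50 values. Mean ± SEM, n = 3−6.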

Homo sapiens = species on record: Homo sapiens; experiment: Selectivity index, ratio of IC50 for human COX1 to IC50 for human COX2; in short: as §3
[8] = target: T3, Prostaglandin G/H synthase 2 (Homo sapiens, UniProt P35354); experiment: Inhibition of LPS-stimulated human whole blood COX-2 assessed as inhibition of PGE2 production by EIA; in short: as §3
T3 sequence (P35354 whole entry): T2 sequence (whole entry)

Rattus norvegicus [9] = experiment: Toxicity in rat assessed as gastric ulcerogenic activity at 0.37 to 7.45 mM/kg, po measured after 8 hrs; assay type: organism-based, Stomach; conditions: in vivo
In short: (§4)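 Rats were given oral doses of 0.37, 0.75, 1.12, 1.86, 3.73 or 7.45 mM/kg. Stomachs were removed 8 h later and scored for hemorrhagic damage. Mean ± SEM, n = 3−6.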

Rattus norvegicus [10] = experiment: Toxicity in rat assessed as gastric ulcerogenic activity at 7.45 mM/kg, po measured after 8 hrs; assay type: organism-based, Stomach; conditions: in vivo, 7450 µM; in short: as §4
Rattus norvegicus [11] = experiment: Antiinflammatory activity against Wistar rat assessed as inhibition of carrageenan induced edema volume at 3.73 to 37.3 uM/kg, po administered 1 hr prior carrageenan-challenge measured after 3 to 6 hrs post challenge; assay type: functional, organism-based
In short: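 Rats dosed orally at 3.73, 11.2 or 37.3 μM/kg. Carrageenan (1%) was injected intradermally into the left hindpaw 1 h after dosing. Footpad edema was measured 3 and 6 h after carrageenan, and relative inhibition of the edema volume increase was calculated. Mean ± SEM, n = 3−6.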

T1 sequence (P23219 whole entry): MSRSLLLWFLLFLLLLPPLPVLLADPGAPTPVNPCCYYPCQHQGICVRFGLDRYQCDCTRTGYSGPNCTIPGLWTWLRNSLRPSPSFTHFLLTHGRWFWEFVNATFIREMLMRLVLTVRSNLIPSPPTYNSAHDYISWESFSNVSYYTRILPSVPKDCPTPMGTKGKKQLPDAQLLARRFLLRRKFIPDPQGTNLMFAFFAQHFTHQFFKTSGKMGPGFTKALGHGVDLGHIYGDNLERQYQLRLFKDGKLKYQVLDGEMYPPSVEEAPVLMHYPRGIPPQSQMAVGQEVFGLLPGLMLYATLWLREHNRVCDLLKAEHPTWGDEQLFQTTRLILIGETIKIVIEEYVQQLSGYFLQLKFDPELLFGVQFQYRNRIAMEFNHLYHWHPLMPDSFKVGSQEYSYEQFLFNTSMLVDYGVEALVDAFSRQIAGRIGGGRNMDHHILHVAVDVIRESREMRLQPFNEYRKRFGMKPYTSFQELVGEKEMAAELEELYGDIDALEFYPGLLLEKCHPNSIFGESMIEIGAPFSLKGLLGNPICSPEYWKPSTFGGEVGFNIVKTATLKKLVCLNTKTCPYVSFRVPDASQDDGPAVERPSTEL

| SMILES | inhibition [3] | inhibition [4] | inhibition [5] | inhibition [6] | IC50 [7] | Ratio IC50 (Homo sapiens) | IC50 [8] | inhibition (INH) (Rattus norvegicus [1]) | inhibition (INH) (Rattus norvegicus [2]) | Activity (Rattus norvegicus [9]) | Activity (Rattus norvegicus [10]) | inhibition (Rattus norvegicus [11]) |
| --- | --- | --- | --- | --- | --- | --- | --- | --- | --- | --- | --- | --- |
| CC(C(=O)O)c1ccc(NC2CCCCC2)cc1F (stereo not given) | 0% | 30% | 0% | 0% |  |  |  | <0% | 19.2% |  |  |  |
| CC(C(=O)O)c1ccc(OC2CCCC2=O)cc1F (stereo not given) | 82.3% | 82.5% | 27.6% | 80.6% | 1.5 µM | 0.1 | 24.1 µM | 30.3% | 25% |  |  |  |
| CC(C(=O)O)c1ccc(CC2CCCC2=O)cc1 (stereo not given) [LOXOPROFEN] | 87.5% | 97.4% | 53.2% | 35% |  | 2.3 |  | 44% | 53.1% | Toxic |  |  |
| CC(C(=O)O)c1ccc(NC2CCCC2)cc1F (stereo not given) | 92% | 91.9% | 40.7% | 34.7% | 15.6 µM | 0.7 | 21.3 µM | 45.5% | 60.1% | Non-toxic | Non-toxic | Active |
| CC(C(=O)O)c1ccc(SC2CCCC2)cc1F (stereo not given) | 87.9% | 80.1% | 15.6% | 4.7% |  |  |  | <0% | 9.5% |  |  |  |
| Cc1ccc(-c2cc(C(F)(F)F)nn2-c2ccc(S(N)(=O)=O)cc2)cc1 |  |  |  |  |  | 22.7 |  |  |  |  |  |  |
| CC(C(=O)O)c1cc(F)c(CC2CCCC2=O)cc1F (stereo not given) | 81% | 84.8% | 15% | 0% |  |  |  | <0% | <0% |  |  |  |
| CC(C(=O)O)c1c(F)cc(CC2CCCC2=O)cc1-c1ccc(O)cc1 (stereo not given) | 7.2% | 38% | 15.4% | 0% |  |  |  | <0% | <0% |  |  |  |
| CC(C(=O)O)c1c(F)cc(CC2CCCC2=O)cc1F (stereo not given) | 79.3% | 70.9% | 0% | 11.3% |  |  |  | 21.6% | 17.7% |  |  |  |
| CC(C(=O)O)c1ccc(N[C@H]2CCCC[C@@H]2O)cc1F (stereo not given in full) | 0% | 76.7% | 28.3% | 0% |  |  |  | <0% | <0% |  |  |  |
| CC(C(=O)O)c1c(F)cc(CC2CCCC2=O)cc1Br (stereo not given) | 49.7% | 0% | 0% | 13.8% |  |  |  | <0% | <0% |  |  |  |
| CC(C(=O)O)c1ccc(OC2CCCC2)cc1F (stereo not given) | 81.4% | 96.4% | 39.7% | 65% | 3 µM | 0.1 | 26.3 µM | 40.4% | 51.9% | Non-toxic | Non-toxic |  |

Second part, led by results:

| inhibition [3] | inhibition [4] | inhibition [5] | inhibition [6] | IC50 [7] | Ratio IC50 (Homo sapiens) | IC50 [8] | SMILES | inhibition (INH) (Rattus norvegicus [1]) | inhibition (INH) (Rattus norvegicus [2]) | Activity (Rattus norvegicus [9]) | Activity (Rattus norvegicus [10]) | inhibition (Rattus norvegicus [11]) |
| --- | --- | --- | --- | --- | --- | --- | --- | --- | --- | --- | --- | --- |
| 13.5% | 0% | 0% | 0% |  |  |  | CCC(=O)C(C)Cc1ccc(C(C)C(=O)O)c(F)c1 (stereo not given) | <0% | <0% |  |  |  |
| 79.9% | 96.1% | 64.1% | 26.3% | 21.6 µM | 5.3 | 4.1 µM | CC(C(=O)O)c1ccc(Cc2ccco2)cc1F (stereo not given) | 38.9% | 45.8% | Non-toxic |  |  |
| 57.5% | 90.9% | 58.7% | 30.9% | 30.1 µM | 7.6 | 4 µM | CC(C(=O)O)c1ccc(Cc2ccoc2)cc1F (stereo not given) | 32.7% | 45.2% | Non-toxic |  |  |
| 87.4% | 99.5% | 60.2% | 53.9% | 9.5 µM | 1.2 | 8.3 µM | CC(C(=O)O)c1ccc(Cc2ccsc2)cc1F (stereo not given) | 40.2% | 33.4% | Toxic |  |  |
| 83.4% | 77.6% | 45.3% | 54.6% | 9 µM | 0.7 | 14 µM | CC(C(=O)O)c1ccc(N[C@H]2CCC[C@@H]2O)cc1F (stereo not given in full) | 20.6% | 5.7% |  |  |  |
| 47.6% | 64.4% | 0% | 0% |  |  |  | CC(C(=O)O)c1ccc(S[C@H]2CCC[C@@H]2O)cc1F (stereo not given in full) | <0% | <0% |  |  |  |
| 76.5% | 89.2% | 45.8% | 27.4% | 19.9 µM | 1.5 | 13 µM | CC(C(=O)O)c1ccc(Cc2cccs2)cc1F (stereo not given) | 12.5% | 28% |  |  |  |
| 60.7% | 93.1% | 55.5% | 0% |  |  |  | CC(C(=O)O)c1ccc(SC2CCCC2=O)cc1F (stereo not given) | 38% | 27.2% |  |  |  |
| 98.1% | 82.2% | 0% | 78% |  |  |  | CCC(Cc1ccc(C(C)C(=O)O)c(F)c1)C(C)=O (stereo not given) | 20.9% | 20.2% |  |  |  |
| 78.2% | 80.2% | 25.4% | 10.4% |  |  |  | CC(C(=O)O)c1ccc(O[C@H]2CCC[C@@H]2O)cc1F (stereo not given in full) | <0% | 13.3% |  |  |  |
| 85.7% | 81.8% | 44.2% | 32.7% |  | 1.7 |  | CC(C(=O)O)c1ccc(CC2CCCC2=O)cc1F (stereo not given) | 41.8% | 54.1% | Non-toxic |  | Active |
